Each structure is given as a SMILES string.

One assay relates to A549. The assay can be described thus: Cytotoxicity against human A549 cells after 48 hrs by MTT assay. Particulars: A549, 48 h. In kind it is functional. Summed up: (§1)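 Cell lines were grown in modified Eagle's medium with 10% FBS. Cells were seeded at 10,000 per well and left 24 h to attach in humid 5% CO₂. Viability was measured by MTT, with formazan dissolved in DMSO and absorbance read at 562 nm. Results are % cytotoxicity/viability, triplicates.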

The subject of the next assay is HepG2. The assay can be described thus: Cytotoxicity against human HepG2 cells after 48 hrs by MTT assay. Type of assay: functional. Particulars: HepG2, 48 h. Summed up: as §1
Another assay deals with HeLa. The assay can be described thus: Cytotoxicity against human HeLa cells after 48 hrs by MTT assay. In kind it is functional. An outline of the steps: as §1
The target of another assay is T1, Aminopeptidase N (Sus scrofa, UniProt P15145).
T1 sequence (P15145 whole entry): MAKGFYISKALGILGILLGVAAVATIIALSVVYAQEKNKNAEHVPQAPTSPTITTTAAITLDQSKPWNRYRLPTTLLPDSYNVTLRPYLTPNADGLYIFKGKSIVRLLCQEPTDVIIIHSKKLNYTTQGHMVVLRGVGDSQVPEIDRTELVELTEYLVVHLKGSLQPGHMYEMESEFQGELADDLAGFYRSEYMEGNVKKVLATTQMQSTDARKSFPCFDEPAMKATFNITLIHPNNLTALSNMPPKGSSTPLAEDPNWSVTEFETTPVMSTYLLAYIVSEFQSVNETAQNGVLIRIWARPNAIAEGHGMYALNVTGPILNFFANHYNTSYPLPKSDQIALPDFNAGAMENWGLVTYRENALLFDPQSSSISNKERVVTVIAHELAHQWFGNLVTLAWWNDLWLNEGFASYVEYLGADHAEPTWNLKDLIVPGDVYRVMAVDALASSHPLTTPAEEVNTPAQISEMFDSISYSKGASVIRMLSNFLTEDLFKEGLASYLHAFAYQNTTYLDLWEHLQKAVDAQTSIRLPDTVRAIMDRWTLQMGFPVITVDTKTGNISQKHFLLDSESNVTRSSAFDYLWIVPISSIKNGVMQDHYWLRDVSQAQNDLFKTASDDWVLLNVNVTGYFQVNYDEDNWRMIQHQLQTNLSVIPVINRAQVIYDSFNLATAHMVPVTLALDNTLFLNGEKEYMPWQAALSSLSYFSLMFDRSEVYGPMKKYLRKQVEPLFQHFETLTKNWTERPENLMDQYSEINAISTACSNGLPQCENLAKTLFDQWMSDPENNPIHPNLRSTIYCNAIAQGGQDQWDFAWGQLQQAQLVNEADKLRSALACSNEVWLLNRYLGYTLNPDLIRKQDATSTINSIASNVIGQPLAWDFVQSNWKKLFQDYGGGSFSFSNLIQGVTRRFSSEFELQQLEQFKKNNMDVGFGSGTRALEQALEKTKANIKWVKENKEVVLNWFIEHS
The assay can be described thus: Inhibition of porcine aminopeptidase-N using Leu-pNA as substrate after 30 mins. An outline of the steps:
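Commercial porcine enzyme was preincubated with compound in triplicate for 30 min at 37 °C. Substrate was then added and the immediate absorbance rise at 405 nm recorded. IC₅₀ was computed from the concentration series.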

A short description of assay [1]: Inhibition of Plasmodium falciparum aminopeptidase-N using Leu-pNA as substrate after 30 mins. Summed up:
(§2)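 Enzyme was preincubated with compound in triplicate for 30 min at 37 °C in 10 mM Tris pH 7.5, 100 mM NaCl. Leu-pNA was then added and the immediate absorbance rise followed at 405 nm. IC₅₀ was computed from the concentration series.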

Assay [2] is described as follows: Inhibition of Escherichia coli aminopeptidase-N using Leu-pNA as substrate after 30 mins. An outline of the steps: as §2
Assay [3] concerns the target Puromycin-sensitive aminopeptidase (Homo sapiens, UniProt P55786). The assay can be described thus: Inhibition of recombinant human puromycin sensitive aminopeptidase using Leu-pNA as substrate after 30 mins.

Puromycin-sensitive aminopeptidase, sequence (P55786 whole entry): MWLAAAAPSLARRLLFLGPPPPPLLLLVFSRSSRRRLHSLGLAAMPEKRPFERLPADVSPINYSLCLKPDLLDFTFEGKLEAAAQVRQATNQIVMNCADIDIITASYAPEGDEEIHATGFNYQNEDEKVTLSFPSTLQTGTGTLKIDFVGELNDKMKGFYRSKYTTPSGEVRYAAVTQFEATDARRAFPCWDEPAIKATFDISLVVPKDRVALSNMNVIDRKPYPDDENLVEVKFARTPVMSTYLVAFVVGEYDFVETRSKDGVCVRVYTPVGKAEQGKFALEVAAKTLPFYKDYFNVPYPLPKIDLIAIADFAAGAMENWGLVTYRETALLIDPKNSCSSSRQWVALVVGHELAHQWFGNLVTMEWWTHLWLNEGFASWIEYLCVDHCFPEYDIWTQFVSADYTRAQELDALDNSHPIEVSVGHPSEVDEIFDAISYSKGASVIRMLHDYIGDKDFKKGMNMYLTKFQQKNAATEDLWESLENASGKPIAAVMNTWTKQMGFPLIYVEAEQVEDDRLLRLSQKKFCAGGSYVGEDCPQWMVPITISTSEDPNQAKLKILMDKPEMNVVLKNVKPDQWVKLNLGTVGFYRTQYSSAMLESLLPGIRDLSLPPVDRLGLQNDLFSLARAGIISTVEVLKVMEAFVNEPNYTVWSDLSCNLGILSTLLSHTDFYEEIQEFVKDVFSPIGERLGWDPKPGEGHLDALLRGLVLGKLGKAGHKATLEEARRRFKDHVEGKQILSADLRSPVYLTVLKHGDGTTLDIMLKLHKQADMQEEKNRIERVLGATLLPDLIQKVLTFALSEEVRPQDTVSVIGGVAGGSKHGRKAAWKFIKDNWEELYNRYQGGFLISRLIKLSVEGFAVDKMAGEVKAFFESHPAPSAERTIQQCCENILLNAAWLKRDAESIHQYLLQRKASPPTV

As for `COc1cccc2c1C(=O)c1c(O)c3c(c(O)c1C2=O)C[C@@](O)(C(=O)CO)C[C@@H]3O[C@H]1C[C@H](N)[C@H](O)[C@H](C)O1` [DOXORUBICIN], the concentration for 50% growth inhibition (GI50) in the assay on A549 was found to be 8.14 µM; in the assay with HepG2 it was 4.45 µM; in the assay on HeLa, 7.51 µM.
With `CCOC(=O)C1=C(Nc2ccccc2)CC(c2ccc(Br)cc2)N(c2ccccc2)C1c1cccs1` (stereo not given), the 50% inhibitory concentration (IC50) (on Aminopeptidase N; in assay [1]; in assay [2]) was > 100 µM in each case.
As for `CCOC(=O)C1=C(Nc2ccccc2)CC(c2cc(OC)c(OC)c(OC)c2)N(c2ccccc2)C1c1cccnc1` (stereo not given), the IC50 (against Aminopeptidase N; in assay [1]; in assay [2]) was > 100 µM each time.
Regarding `CCOC(=O)C1=C(Nc2ccccc2)CC(c2ccccn2)N(c2ccccc2)C1c1ccccn1` (stereo not given), the 50% inhibitory concentration (IC50) (on Aminopeptidase N; in assay [1]; in assay [2]) was > 100 µM each time.
On to `COC(=O)C1=C(Nc2ccccc2)CC(c2ccc([N+](=O)[O-])cc2)N(c2ccccc2)C1c1ccc([N+](=O)[O-])cc1` (stereo not given), for which the IC50 (against Aminopeptidase N; in assay [1]; in assay [2]) was > 100 µM in each case.
For `CCOC(=O)C1C(=O)CC(c2ccccn2)N(c2ccccc2)C1c1ccccn1` (stereo not given), the IC50 (against Aminopeptidase N; in assay [1]; in assay [2]) was > 100 µM throughout.
As to `CCOC(=O)C1=C(Nc2ccccc2)CC(c2ccc(Br)cc2)N(c2ccccc2)C1c1ccc([N+](=O)[O-])cc1` (stereo not given), the GI50 is > 100 µM with A549, > 100 µM in the assay with HepG2 and 10.6 µM in the assay with HeLa.
With `CCOC(=O)C1=C(Nc2ccc(C)cc2)CC(c2ccccc2)N(c2ccc(C)cc2)C1c1ccccn1` (stereo not given), the IC50 (against Aminopeptidase N; in assay [1]; in assay [2]) was > 100 µM in each case. In addition, the GI50 with A549 was > 100 µM; in the assay on HepG2, > 100 µM; with HeLa it was 90.7 µM.
With `CCOC(=O)C1C(=O)CC(c2cccnc2)N(c2ccccc2)C1c1cccnc1` (stereo not given), the IC50 (against Aminopeptidase N; in assay [1]; in assay [2]) was > 100 µM each time. The figures for the GI50 in the assay with A549, in the assay with HepG2 and in the assay on HeLa were > 100 µM, 11.2 µM and 9.32 µM, respectively.
On to `CCOC(=O)C1=C(Nc2ccccc2)CC(c2ccc(C#N)cc2)N(c2ccccc2)C1c1ccccn1` (stereo not given), for which the concentration for half-maximal inhibition (IC50) (at Aminopeptidase N; in assay [1]; in assay [2]) was > 100 µM each time.
For `CCOC(=O)C1=C(Nc2ccccc2)CC(c2cccnc2)N(c2ccccc2)C1c1cccnc1` (stereo not given), the concentration for half-maximal inhibition (IC50) (on Aminopeptidase N; in assay [1]; in assay [2]) was > 100 µM in each case. Besides, the 50% growth inhibitory concentration (GI50) in the assay on A549 is > 100 µM; with HepG2, 81.5 µM; in the assay with HeLa it was 87.9 µM.
With `CCOC(=O)C1=C(Nc2ccc(C)cc2)CC(c2ccc(F)cc2)N(c2ccc(C)cc2)C1c1ccc(F)cc1` (stereo not given), the results for the GI50 in the assay on A549, with HepG2 and with HeLa were > 100 µM, 14.9 µM and > 100 µM, respectively.
As to `CCOC(=O)C1=C(Nc2ccccc2)CC(c2ccc(F)cc2)N(c2ccccc2)C1c1ccc([N+](=O)[O-])cc1` (stereo not given), the GI50 in the assay on A549 was > 100 µM; with HepG2 it was > 100 µM; with HeLa, 88.2 µM.
For `CCOC(=O)C1=C(Nc2ccccc2)CC(c2ccc(Cl)cc2)N(c2ccccc2)C1c1cccnc1` (stereo not given), the 50% inhibitory concentration (IC50) (on Aminopeptidase N; in assay [1]; in assay [2]) was > 100 µM throughout. The figures for the concentration for 50% growth inhibition (GI50) in the assay with A549, with HepG2 and with HeLa were > 100 µM, 11.9 µM and 9.95 µM, respectively.
Regarding `CCOC(=O)C1=C(Nc2ccccc2)CC(c2ccc(C#N)cc2)N(c2ccccc2)C1c1cccnc1` (stereo not given), the IC50 (against Aminopeptidase N; in assay [1]; in assay [2]) was > 100 µM each time. The 50% growth inhibitory concentration (GI50) with A549 was > 100 µM; in the assay with HepG2 it was 13.7 µM; in the assay on HeLa, > 100 µM.
As for `OC1=CC(c2cccnc2)N(c2ccccc2)C(c2cccnc2)C1` (stereo not given), the half-maximal inhibitory concentration (IC50) (against Aminopeptidase N; in assay [1]; in assay [2]) was > 100 µM throughout.
In the case of `COc1ccc(C[C@H](N)C(=O)N[C@H]2[C@@H](O)[C@H](n3cnc4c(N(C)C)ncnc43)O[C@@H]2CO)cc1` [PUROMYCIN], the 50% inhibitory concentration (IC50) against Aminopeptidase N is > 100 µM; in assay [3] it was 2.45 µM; in assay [1], > 100 µM; in assay [2], > 100 µM.
On to `OC1=CC(c2ccccn2)N(c2ccccc2)C(c2ccccn2)C1` (stereo not given), for which the IC50 (against Aminopeptidase N; in assay [1]; in assay [2]) was > 100 µM in each case.
